Source: PubChem BioAssay
hK5 inh: human KLK5 protease inhibitors, primary screen, biochemical, 1536-well; Kallikrein-5 (Homo sapiens), Q9Y337; inhibition, % at 5 µM; recombinant hK5, fluorogenic AMC substrate cleavage; 0.59% of 210,000 active;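 active = inhibition of 40% or more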
EP2 mod: EP2 receptor modulators, cAMP readout, primary screen, cell-based, HTRF cAMP, PGE2 stimulation; EP2-expressing cells, cAMP HTRF FRET, PGE2 co-stimulation; induction, % at 25 µM; 0.83% of 260,000 active; Prostaglandin E2 receptor EP2 subtype (Homo sapiens), P43116;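 active = compounds whose cAMP rise, as percent of the full-agonist control response, exceeds 60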;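 note: rat C6 glioma line stably carrying human EP2 under a CMV promoter; the protocol text gives 20 µM as final concentration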
EP2 antag: human EP2 receptor antagonists, primary screen, TR-FRET cAMP, C6 glioma cells | C6 glioma cells expressing human EP2; cells stimulated with saturating PGE2 | inhibition, % at 25 µM | 0.52% of 260,000 active;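 active = percent inhibition above 40 after rounding to a whole number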;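 note: rat C6 glioma host cells with rolipram phosphodiesterase inhibitor present; the protocol text gives 20 µM as final concentration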
thrombin 1536: human alpha-thrombin inhibitors, primary screen, counter-screen for coagulation protease inhibitor project, biochemical, 1536-well, fluorogenic AMC substrate. Prothrombin (Homo sapiens), P00734. Boc-VPR-AMC fluorogenic substrate cleavage. inhibition, % at 5 µM. 0.26% of 220,000 active. AID 1046, 2008;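 active = inhibition at or above 40%; inactive = inhibition below 40%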
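System: human alpha-thrombin protein; Compound dosing: one concentration per compound, 5 µM, with 0.2% DMSO; Timing: reaction at room temperature; Technique: AMC fluorescence, 355/460 nm; Controls: enzyme without compound as high, wells lacking enzyme as low.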
FXIa inh: human FXIa protease inhibitors, primary screen, biochemical, 1536-well; purified FXIa, Boc-Glu-Ala-Arg-AMC fluorogenic substrate; inhibition, % at 5 µM; 0.14% of 220,000 active; AID 798, 2007;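 active = inhibition of at least 40%; inactive = inhibition below 40%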;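 note: fluorescence of freed AMC excited at 355 nm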
FXIIa inh: human FXIIa protease inhibitors, primary screen, biochemical, 1536-well; Coagulation factor XII (Homo sapiens), P00748; purified FXIIa, Boc-QGR-AMC fluorogenic substrate, 2 h; inhibition, % at 5 µM; 0.3% of 220,000 active; in the data active = inhibition above about 40%
EP2 confirm: cAMP induction in EP2, EP4, beta2-AR and parental cells, confirmation, counter-screen for EP2 modulator project, cell-based, five parallel assays, C6 glioma, HEK293; AID 1080, 2008; calls only at 20 µM (by protocol); 47% of 1,300 active; cAMP HTRF induction; plus low (about EC15) PGE2 agonist; shares compounds with EP2 mod;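 active = cAMP induction above 50% in the main assay while under 30% in all four parallel counter assays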;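 note: rat C6 glioma cells stably expressing human EP2 receptor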
Each line names hits and unclear results; the compound was inactive in the other large screens (follow-up assays come after a bar, where shown); ! = not active in a repeat. The list is not random: actives were taken first. Their share in the collection is about 2.1%.

COc1cccc(C2=NN(C(=O)c3cccs3)C(O)(C(F)(F)F)C2)c1 (stereo unspecified)	EP2 mod 85.7 | EP2 confirm active
CC(=O)c1ccc(S(=O)(=O)N2CCC(n3cnc4cccnc43)CC2)cc1	none (no result: hK5 inh, thrombin 1536, FXIa inh, FXIIa inh)
COc1ccccc1CNc1cc(C)ccc1C	EP2 mod 66.1 | EP2 confirm inactive
Cc1ccsc1CN1CCc2c(nc(N3CCC(C)CC3)[nH]c2=O)C1	none (no result: hK5 inh, EP2 antag, thrombin 1536, FXIa inh, FXIIa inh)
CCOc1ccccc1Cn1c(=O)sc2ccccc21	EP2 mod 83 | EP2 confirm active
CCOC(=O)C1=C(C)NC(C)=C(C(=O)OC)C1c1cccc(Cl)c1Cl (stereo unspecified)	EP2 mod 64.6! | EP2 confirm inactive
O=C(NCCc1ccccc1)[C@H]1C=CCN1C(=O)c1ccco1	none (no result: hK5 inh, thrombin 1536, FXIa inh, FXIIa inh)
O=C(CSc1nc2cc(Cl)ccc2s1)N1CCCc2ccccc21	EP2 mod 68 | EP2 confirm active
CC1(C(=O)Nc2ccc(Cl)cc2Cl)Cc2ccccc2C(=O)O1 (stereo unspecified)	none (no result: hK5 inh, thrombin 1536, FXIa inh, FXIIa inh)
O=C(CSc1nnc(Cn2c(=O)sc3ccccc32)n1-c1ccccc1)N1CCCC1	none
C=CCC1(CC=C)CCN1C(=O)COc1ncnc2ccccc12	none (no result: hK5 inh, thrombin 1536, FXIa inh, FXIIa inh)
c1ccc(-c2noc(-c3cccc4ccccc34)n2)cc1	EP2 mod 69 | EP2 confirm inactive
O=C(Cn1cnc([N+](=O)[O-])n1)NCCOc1ccccc1	none (no result: hK5 inh, thrombin 1536, FXIa inh, FXIIa inh)
S=c1[nH]nc(-c2ccco2)n1/N=C/c1cccs1	none
c1ccc(CCc2ccccc2-c2nc(-c3ccccn3)no2)cc1	EP2 mod 101 | EP2 confirm active
COc1ccc(CN(C)CC(=O)Nc2ccccc2-c2ccccc2)c(OC)c1	none
COc1ccc(C2Nc3ccc(C(=O)O)cc3C3C=CCC32)cc1 (stereo unspecified)	none (no result: hK5 inh, thrombin 1536, FXIa inh, FXIIa inh)
CCN1CCCC1CN(Cc1ccccn1)Cc1cccc(C)n1 (stereo unspecified)	none (no result: hK5 inh, thrombin 1536, FXIa inh, FXIIa inh)
CN(C)CCNC(=O)c1cn(Cc2ccc(F)cc2)nn1	none (no result: hK5 inh, thrombin 1536, FXIa inh, FXIIa inh)
CCn1ncc(Cl)c1C(=O)Nc1cc(Cl)ccc1Cl	EP2 mod 70 | EP2 confirm active
Cc1cc2c(cc3c(=O)n(CC(=O)NCCc4ccccc4Cl)nc(C)n32)s1	none (no result: hK5 inh, EP2 antag, thrombin 1536, FXIa inh, FXIIa inh)
O=C(O)COc1ccc(/C=C/c2ccc3cccc([N+](=O)[O-])c3n2)cc1	EP2 mod 89.2 | EP2 confirm active
Cc1ccccc1NC(=O)/C(=C/c1ccccc1)c1ccccc1	EP2 mod 67 | EP2 confirm active
O=C(NCCNC(=O)c1cc(OCC(F)(F)F)ccc1OCC(F)(F)F)Nc1ccc(Cl)cc1	none
Clc1ccc(Cl)c(-c2ccc(/C=N/c3ncn[nH]3)o2)c1	EP2 mod 71 | EP2 confirm inactive
CN1[C@@H](C(=O)NCCc2ccccc2)C[C@@H](c2ccco2)NS1(=O)=O	none (no result: hK5 inh, EP2 antag, thrombin 1536, FXIa inh, FXIIa inh)
c1ccc(-c2noc(CN3CCN(C(c4ccccc4)c4ccccc4)CC3)n2)cc1	none | EP2 confirm inactive
CCCCOc1ccccc1Cn1c(=O)oc2ccccc21	EP2 mod 62 | EP2 confirm active
O=C(Nc1ccccc1)/C(=C/c1ccccc1)c1ccccc1	EP2 mod 78 | EP2 confirm active
CC(CSc1ncccn1)Cn1c(N2CCCCC2)nc2c1c(=O)[nH]c(=O)n2C (stereo unspecified)	none (no result: hK5 inh, thrombin 1536, FXIa inh, FXIIa inh)
Cc1ccccc1-n1c(SCC(=O)N2CCCC2)nnc1-c1ccccn1	EP2 mod 66 | EP2 confirm inactive
CCCOP(=O)(OCCC)C(Nc1cccc(C(F)(F)F)c1)c1ccc(C)cc1 (stereo unspecified)	EP2 mod 68 | EP2 confirm inactive
CN(C)/C=C1\C(=O)ON=C1c1ccccc1	none
CC(C)OC(=O)c1c(NC(=O)CCn2nnc3ccccc32)sc2c1CCCC2	none | EP2 confirm inactive
Cc1nccc2[nH]c(=O)c(C(=O)NC3CCCCC3C)cc12 (stereo unspecified)	EP2 mod 73.7 | EP2 confirm inactive
COC(=O)CNC(=O)C(Cc1c[nH]c2ccccc12)NC(=O)Oc1ccccc1 (stereo unspecified)	none
